Bioassay records deposited in PubChem by several laboratories.
PolyA inhibitor – polyadenylation inhibitors in yeast reporter cells, primary screen, luminescence, S. cerevisiae; S. cerevisiae SKY197-pL101 polyadenylation reporter, beta-gal luminescence; efflux-impaired pdr1/pdr3 knockout yeast; score 100 = 6 SD above DMSO; activity score, % at 12 µM; hit rate 0.02% among 300,000;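 active = lowest replicate activity score at least 50, where 100 means six control SD above control mean; inconclusive = lowest score under 50 but half or more replicates reach 50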;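 note: yeast exposed to compound for 9 h at 30 °C; higher score means more reporter readthrough which indicates perturbed polyadenylation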
T cruzi inh – inhibitors of intracellular T. cruzi growth, primary screen, luminescence, NIH3T3 host cells; T. cruzi beta-gal in NIH3T3, 90 h; inhibition, % (test concentration not listed); hit rate 1.4% among 300,000; AID 1885, 2009;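 active = mean inhibition across valid replicates above about 55%, limit read from the data; inconclusive = mean below that limit but half or more replicates reach it; inactive = mean below it, under half of replicates reach it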;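 note: signal also drops with host cell toxicity which is not excluded here; higher percent means less beta-gal luminescence so fewer parasites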
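Test system: β-gal T. cruzi (Tulahuen C4) inside NIH/3T3 cells / Quantity: 5,000 cells/well / Measured by: luminescence from GalScreen with 0.05% NP40, read after 60 min / Medium: DMEM plus 2% FBS / Measure: parasite load inhibition, % / Reagent: Tulahuen C4 trypomastigotes, 5000/well / Schedule: co-culture of at least 90 h after 3 h attachment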
HDAC3 inhib – HDAC3 deacetylase inhibitors, primary screen, biochemical, fluorescence, cell-free homogeneous; Histone deacetylase 3 (Homo sapiens), O15379; recombinant HDAC3, fluorogenic peptide/trypsin coupled; inhibition, % at 8.3 µM; hit rate 0.15% among 320,000; AID 2718, 2010; in the data active = inhibition above about 26%, passing the limit was not always enough; inconclusive = no clear call, values can overlap the other calls
Target sequence (O15379 whole entry, looked up): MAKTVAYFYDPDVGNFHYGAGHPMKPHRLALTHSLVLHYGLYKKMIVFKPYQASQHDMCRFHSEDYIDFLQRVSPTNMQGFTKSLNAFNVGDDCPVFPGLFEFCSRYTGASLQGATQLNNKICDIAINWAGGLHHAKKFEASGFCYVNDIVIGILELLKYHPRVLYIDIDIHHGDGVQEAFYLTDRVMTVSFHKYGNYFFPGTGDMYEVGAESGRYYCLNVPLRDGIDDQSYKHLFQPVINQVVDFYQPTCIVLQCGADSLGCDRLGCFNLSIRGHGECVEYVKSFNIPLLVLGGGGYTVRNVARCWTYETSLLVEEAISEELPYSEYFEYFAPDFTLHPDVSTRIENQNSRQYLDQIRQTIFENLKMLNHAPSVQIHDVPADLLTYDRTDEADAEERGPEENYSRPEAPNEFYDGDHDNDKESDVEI
Efflux pump inh – inhibitors of Candida efflux pumps in yeast, primary screen, S. cerevisiae, Nile Red, multiplex; S. cerevisiae Candida pump triplex; inhibition, % at 10 µM; hit rate 0.44% among 330,000;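 active = plate passing quality check with inhibition over a set limit, or well fluorescence over plate mean plus 4 SD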;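 note: Nile Red retained in pooled yeast measured as flow cytometry median fluorescence; higher means more Nile Red kept so more efflux inhibition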
AI-2 QS mod – Vibrio harveyi AI-2 quorum sensing modulators, primary screen, JMH597 strain, luminescence/OD600 ratio. activity change, % at 7.5 µM. AID 2094, 2009. Vibrio harveyi JMH597 AI-2 luminescence/OD600 ratio, 9 h; stronger effect = lower value; strain lacks LuxN and CqsS sensors; 0 = neutral-control median. hit rate 0.4% among 300,000; in the data active = activity change below about -75%, passing the limit was not always enough; inconclusive = no clear call, values can overlap the other calls;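 note: luminescence divided by OD600 gain over 9 h not by final OD600 alone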
JMH597 growth – Vibrio harveyi growth inhibition, confirmation, counter-screen for AI-2 quorum sensing project, JMH597 strain, OD600 absorbance; shares compounds with AI-2 QS mod; 9 h; lacks LuxN and CqsS sensors; growth inhibition, % at 7.5 µM; hit rate 1% among 750; AID 2726, 2010;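 active = every replicate shows growth inhibition above 50%; inconclusive = at least half, but not all, replicates pass that cutoff; inactive = fewer than half of replicates pass it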
BB721 const-QS lum – luminescence inhibition in constitutive-on V. harveyi, confirmation, counter-screen for LuxS inhibitor project, strain BB721, luminescence readout | shares compounds with AI-2 QS mod | Vibrio harveyi BB721 luminescence, 9 h | inhibition, % at 7.5 µM | hit rate 95% among 750;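 active = inhibition above about 80% in every replicate, not just on average, limit read from the data; inconclusive = at least half of replicates past the limit, but not all; inactive = fewer than half of replicates past the limit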
BB721 growth – growth inhibition of V. harveyi BB721, confirmation, cytotoxicity control for AI-2 quorum sensing inhibitors, strain BB721, absorbance OD600; Vibrio harveyi BB721 growth, 9 h; shares compounds with AI-2 QS mod; growth inhibition, % at 7.5 µM; hit rate 3% among 750;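 active = every replicate shows growth inhibition above 50%; inconclusive = at least half but not all replicates above 50% inhibition; inactive = under half of replicates above 50% inhibition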
AI-2 QS JMH597 – Vibrio harveyi AI-2 signaling luminescence modulation – JMH597 strain, confirmation | shares compounds with AI-2 QS mod | Vibrio harveyi JMH597 AI-2 quorum sensing luminescence, 9 h; luxN and CqsS knockout, AI-2 only | inhibition, % at 7.5 µM | hit rate 97% among 750 | AID 2736, 2010;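 active = every replicate shows more than 75% inhibition of signal versus neutral control wells; inconclusive = half to three quarters of replicates exceed 75% inhibition; inactive = fewer than half of replicates exceed 75% inhibition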
Each line names hits and unclear results; the compound was inactive in the other large screens (follow-up assays come after a bar, where shown). In the library only some 2.2% were active in any assay of this set; here they are far more common.

CCCC(=O)NC(=S)Nc1ccccc1F	AI-2 QS mod -85 | JMH597 growth inactive | BB721 const-QS lum 92 | BB721 growth inactive | AI-2 QS JMH597 87
O=C(Cn1nnc2ccccc21)Nc1ccc([N+](=O)[O-])cc1	AI-2 QS mod -92 | JMH597 growth inactive | BB721 const-QS lum 99 | BB721 growth inactive | AI-2 QS JMH597 99
CCOC(=O)Cc1csc(NC(=O)CSc2nnc3ccccn23)n1	none
O=C(Nc1cccc(-n2cccn2)c1)C1CCCN(Cc2ccccc2F)C1 (configuration not stated)	none
CCS(=O)(=O)c1ccc2oc(Nc3cccc(OC)c3)nc2c1	AI-2 QS mod inconclusive | JMH597 growth inactive | BB721 const-QS lum 82 | BB721 growth inactive | AI-2 QS JMH597 88
COc1cccc(-c2sc3ccc(OC)cc3c2-c2ccc(O)cc2)c1	none (no result: PolyA inhibitor, T cruzi inh, AI-2 QS mod)
CC(=O)Nc1ccc(Nc2ncnc3c2cnn3-c2ccccc2)cc1	none
Cc1ccc(S(=O)(=O)N/N=C\c2ccc([N+](=O)[O-])o2)cc1C	none
CC(C)C(NC(=O)c1ccccc1F)C(=O)NCc1ccccc1 (configuration not stated)	none
CC(NCc1ccc([N+](=O)[O-])cc1)C1COc2ccccc2O1 (configuration not stated)	none
CCCCc1nnc(NC(=O)Cn2cnc3ccccc3c2=O)s1	AI-2 QS mod -95 | JMH597 growth inactive | BB721 const-QS lum 99 | BB721 growth inactive | AI-2 QS JMH597 99
Cc1ccc(S(=O)(=O)c2ccc(C)cc2)cc1	AI-2 QS mod -92 | JMH597 growth inactive | BB721 const-QS lum 98 | BB721 growth inactive | AI-2 QS JMH597 100
Cc1nn(CC(=O)Nc2cccnc2)c(=O)c2ccccc12	AI-2 QS mod -95 | JMH597 growth inactive | BB721 const-QS lum 98 | BB721 growth inactive | AI-2 QS JMH597 99
CCOC(=O)NC1(C(F)(F)F)NC(=O)N(c2ccc(F)cc2)C1=O (configuration not stated)	none
CC(C)C(NC(=O)c1ccccc1)C(=O)N/N=C\c1ccco1 (configuration not stated)	none
Cc1cc(C)cc(NC(=O)CN2C(=O)NC(C)(c3ccccc3)C2=O)c1 (configuration not stated)	AI-2 QS mod -83 | JMH597 growth inactive | BB721 const-QS lum 86 | BB721 growth inactive | AI-2 QS JMH597 92
O=C(OCC(=O)N1CCCC1=O)c1ccc(O)cc1O	none
O=C(Cn1nnc2ccccc2c1=O)Nc1ccc2c(c1)CCC2	AI-2 QS mod -94 | JMH597 growth inactive | BB721 const-QS lum 99 | BB721 growth inactive | AI-2 QS JMH597 99
CN1C(=O)/C(=C/c2ccccc2Cl)Sc2ccc(C(=O)N3CCCC3)cc21	none
CC1(c2ccccc2)NC(=O)N(CC(=O)Nc2ccc([N+](=O)[O-])cc2)C1=O (configuration not stated)	AI-2 QS mod -89 | JMH597 growth inactive | BB721 const-QS lum 97 | BB721 growth inactive | AI-2 QS JMH597 98
CN(C)S(=O)(=O)c1ccc(NC(=O)COc2ncnc3c2cnn3-c2ccccc2)cc1	AI-2 QS mod inconclusive | JMH597 growth inactive | BB721 const-QS lum 91 | BB721 growth inactive | AI-2 QS JMH597 95
CCCCNc1c(-c2ccc(OC)c(SC3CCCCC3)c2)nc2ccc(C)cn12	none (no result: PolyA inhibitor, T cruzi inh, HDAC3 inhib, AI-2 QS mod)
NS(=O)(=O)c1ccc(NC(=O)CN2C(=O)c3ccccc3C2=O)cc1	AI-2 QS mod -84 | JMH597 growth inactive | BB721 const-QS lum 93 | BB721 growth inactive | AI-2 QS JMH597 96
Cc1ccc(S(=O)(=O)NCc2cn3ccccc3n2)c(C)c1	none
Cc1cccc(OCC(=O)O/N=C(\N)c2ccccn2)c1	AI-2 QS mod -91 | JMH597 growth inactive | BB721 const-QS lum 93 | BB721 growth inactive | AI-2 QS JMH597 96
COc1ccc(C2(C)NC(=O)N(CC(=O)Nc3ccc(S(=O)(=O)N4CCCC4)cc3)C2=O)cc1 (configuration not stated)	AI-2 QS mod -90 | JMH597 growth inactive | BB721 const-QS lum 89 | BB721 growth inactive | AI-2 QS JMH597 94
CC(C)OC(=O)c1ccc(NC(=O)CSc2nc3ncccc3[nH]2)cc1	AI-2 QS mod -85 | JMH597 growth inactive | BB721 const-QS lum 96 | BB721 growth inactive | AI-2 QS JMH597 98
CN(C)S(=O)(=O)c1ccc(C(=O)OCCc2ccccc2)cc1	AI-2 QS mod -92 | JMH597 growth inactive | BB721 const-QS lum 96 | BB721 growth inactive | AI-2 QS JMH597 98
Cc1cc(NC(=O)CN2C(=O)NC(C)(c3ccccc3)C2=O)no1 (configuration not stated)	none
Cc1cc(C)cc(OCC(=O)O/N=C(\N)c2cccnc2)c1	AI-2 QS mod -96 (no result: HDAC3 inhib, Efflux pump inh) | JMH597 growth inactive | BB721 const-QS lum 98 | BB721 growth inactive | AI-2 QS JMH597 98
CCC(=O)NC(=S)Nc1ccccc1F	none
O=C(Cc1noc2ccccc12)NNC(=S)Nc1ccc(Cl)cc1	none
O=[N+]([O-])c1nn(-c2ccc3c(c2)OCCO3)n(O)c1=Nc1ccccc1	none
CC1(c2ccccc2)NC(=O)N(CC(=O)NC(=O)NCc2ccco2)C1=O (configuration not stated)	AI-2 QS mod -82 | JMH597 growth inactive | BB721 const-QS lum 88 | BB721 growth inactive | AI-2 QS JMH597 92
O=C(Cn1cnc2ccccc2c1=O)Nc1ccc2c(c1)CCC2	AI-2 QS mod -83 | JMH597 growth inactive | BB721 const-QS lum 99 | BB721 growth inactive | AI-2 QS JMH597 99
O=S(=O)(NCc1ccccc1)c1ccc(NC(=S)NCc2ccco2)cc1	AI-2 QS mod -97 | JMH597 growth inactive | BB721 const-QS lum 100 | BB721 growth inactive | AI-2 QS JMH597 100
Cc1cccc(OCC(=O)Nc2cc(S(=O)(=O)N3CCCCC3)ccc2N2CCN(C)CC2)c1	none
Cc1ccc(CNc2oc(-c3ccco3)nc2C#N)cc1	AI-2 QS mod -86 | JMH597 growth inactive | BB721 const-QS lum 95 | BB721 growth inactive | AI-2 QS JMH597 98
